Assay results: ChEMBL document CHEMBL1151748, “Synthesis, modeling, and RET protein kinase inhibitory activity of 3- and 4-substituted beta-carbolin-1-ones” (J Med Chem, 2008)
The source made the active and inactive calls. The calls are words filed in the database; no cut-off is given here.

Columns and labels:
[1] = test system: NIH3T3; assay: Antiproliferative activity against mouse NIH3T3 cells expressing RET C634R mutant associated with MEN2A syndrome after 72 hrs; conditions: NIH3T3, 72 h
[2] = test system: NIH3T3; assay: Antiproliferative activity against mouse NIH3T3 cells after 72 hrs; conditions: NIH3T3, 72 h
[3] = test system: NIH3T3; assay: Antiproliferative activity against mouse NIH3T3 cells transfected with H-RAS oncogene after 72 hrs; conditions: NIH3T3, 72 h
[4] = target: Proto-oncogene tyrosine-protein kinase receptor Ret (Homo sapiens, UniProt P07949); assay: Inhibition of recombinant RET active protein by immunoblotting
[5] = test system: NIH3T3; assay: Inhibition of RET oncoprotein expression in mouse NIH3T3 cells transfected with RET C634R mutant associated with MEN2A syndrome at 2.5 to 10 uM after 24 hrs by Western blot; type: functional, cell-based
Summary of the method: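 NIH3T3MEN2A cells were exposed to compound or to DMSO vehicle for 24 h. Whole-cell lysates were Western blotted with anti-Ret (H300) and anti-phospho-Ret (Y1062) antibodies. Actin served as the loading control, and a lysate of untreated parental NIH3T3 cells was run alongside.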

Chain of Proto-oncogene tyrosine-protein kinase receptor Ret (P07949 whole entry): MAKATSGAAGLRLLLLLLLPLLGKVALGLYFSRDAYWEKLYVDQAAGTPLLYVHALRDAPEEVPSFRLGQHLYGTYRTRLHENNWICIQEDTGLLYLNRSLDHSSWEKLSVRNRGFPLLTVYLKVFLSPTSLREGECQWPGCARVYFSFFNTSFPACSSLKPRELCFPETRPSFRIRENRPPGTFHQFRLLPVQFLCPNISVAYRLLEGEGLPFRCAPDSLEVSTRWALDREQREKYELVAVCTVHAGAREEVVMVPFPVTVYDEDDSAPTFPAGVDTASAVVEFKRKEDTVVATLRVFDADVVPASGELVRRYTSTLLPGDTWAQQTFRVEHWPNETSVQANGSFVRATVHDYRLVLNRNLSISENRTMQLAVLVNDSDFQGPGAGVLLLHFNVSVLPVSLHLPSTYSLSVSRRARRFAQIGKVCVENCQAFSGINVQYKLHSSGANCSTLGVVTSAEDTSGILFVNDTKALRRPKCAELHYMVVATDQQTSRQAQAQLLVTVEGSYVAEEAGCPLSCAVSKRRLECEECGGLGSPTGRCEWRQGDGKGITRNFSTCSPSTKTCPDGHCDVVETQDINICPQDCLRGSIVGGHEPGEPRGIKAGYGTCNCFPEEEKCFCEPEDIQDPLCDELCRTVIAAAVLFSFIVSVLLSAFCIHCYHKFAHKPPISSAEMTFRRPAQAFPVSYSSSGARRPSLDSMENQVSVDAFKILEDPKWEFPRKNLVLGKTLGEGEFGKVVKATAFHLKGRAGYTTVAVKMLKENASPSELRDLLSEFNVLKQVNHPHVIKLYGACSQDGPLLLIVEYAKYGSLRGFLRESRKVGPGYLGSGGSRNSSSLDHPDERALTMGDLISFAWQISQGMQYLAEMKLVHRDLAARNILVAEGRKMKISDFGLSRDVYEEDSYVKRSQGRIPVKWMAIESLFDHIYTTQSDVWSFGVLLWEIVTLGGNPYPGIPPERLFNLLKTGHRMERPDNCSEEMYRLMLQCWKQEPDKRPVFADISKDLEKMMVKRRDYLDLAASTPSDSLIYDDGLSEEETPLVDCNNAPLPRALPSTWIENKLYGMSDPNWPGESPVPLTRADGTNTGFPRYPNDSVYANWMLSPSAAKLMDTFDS

Compound: COc1ccc2c(c1)c1c(-c3ccc(O)cc3)c[nH]c(=O)c1n2C
- IC50 [1]: 12.2 µM
- IC50 [2]: 25 µM
- IC50 [3]: > 30 µM

Compound: COc1cc2c3c(n(C)c2cc1OC)C(=O)NCC=C3
- IC50 [1]: 7.8 µM

Compound: COc1cc2c3c(-c4cccc(O)c4)c[nH]c(=O)c3n(C)c2cc1OC
- IC50 [1]: 3.2 µM
- IC50 [4]: 0.09 µM
- IC50 [2]: 6.7 µM
- IC50 [3]: 6.1 µM

Compound: COc1cc2[nH]c3c(=O)[nH]cc(-c4ccc(O)cc4)c3c2cc1OC
- IC50 [1]: 4.7 µM
- IC50 [4]: 0.11 µM
- IC50 [2]: 13.9 µM
- IC50 [3]: 13.5 µM

Compound: COc1cc2c3c(n(C)c2cc1OC)C(=O)N(C)CC=C3c1ccc(O)cc1
- IC50 [1]: 18.4 µM

Compound: COc1cc2c3c(-c4ccc(O)cc4)c[nH]c(=O)c3n(C)c2cc1OC
- IC50 [1]: 1.95 µM
- IC50 [2]: 7.2 µM
- Activity [5]: Active
- IC50 [3]: 6.6 µM

Compound: COc1cc2c3ccn(Cc4ccccc4)c(=O)c3n(C)c2cc1OC
- IC50 [1]: 15.9 µM
- IC50 [4]: > 0.6 µM

Compound: COc1cc2c3cc(-c4ccccc4)[nH]c(=O)c3n(C)c2cc1OC
- IC50 [1]: 34.4 µM

Compound: COc1cc2c3c(-c4ccccc4)c[nH]c(=O)c3n(C)c2cc1OC
- IC50 [1]: 3.3 µM
- IC50 [4]: 0.25 µM
- IC50 [2]: 17.8 µM
- IC50 [3]: 13.8 µM

Compound: COc1cc2c3c(n(C)c2cc1OC)C(=O)NCC=C3c1ccc(O)cc1
- IC50 [1]: 14.4 µM

Compound: COc1ccc(C2=CCNC(=O)c3c2c2cc(OC)c(OC)cc2n3C)cc1
- IC50 [1]: 9.9 µM

Compound: Cn1c2ccccc2c2c(-c3ccc(O)cc3)c[nH]c(=O)c21
- IC50 [1]: 17.3 µM
- IC50 [2]: > 30 µM
- IC50 [3]: > 30 µM

Compound: COc1cc2c3c(C)c[nH]c(=O)c3n(C)c2cc1OC
- IC50 [1]: 5.6 µM
- IC50 [4]: > 0.6 µM
- IC50 [2]: 10.6 µM

Compound: COc1cc2[nH]c3c(c2cc1OC)C(c1ccc(O)cc1)=CCNC3=O
- IC50 [1]: 19.8 µM

Compound: COc1cc2c3c(-c4ccc(O)cc4)c[nH]c(=O)c3n(Cc3ccccc3)c2cc1OC
- IC50 [1]: 7.5 µM
- IC50 [2]: 17.7 µM

Compound: COc1ccc(CN2CC=C(c3ccc(O)cc3)c3c(n(C)c4cc(OC)c(OC)cc34)C2=O)cc1
- IC50 [1]: 6.8 µM

Compound: COc1cc2c3c(n(C)c2cc1OC)C(=O)NCC=C3C
- IC50 [1]: 16.7 µM

Compound: COc1cc2[nH]c3c(=O)[nH]c(-c4ccccc4)cc3c2cc1OC
- IC50 [1]: 13.3 µM
